# Data from ChEMBL document CHEMBL3044585, “Potent in vivo antifungal activity against powdery mildews of pregnane glycosides from the roots of Cynanchum wilfordii” (J Agric Food Chem, 2011).
# What was measured:
# Blumeria hordei [1] = experiment: Antifungal activity against Blumeria graminis f. sp. hordei assessed as control of barley powdery mildew treated 1 day before inoculation; assay type: functional, organism-based
# In short: (§1)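 One-day protective test on barley against powdery mildew: plants treated 1 day before inoculation, with Tween 20 solution alone as the untreated reference. Pots in randomized complete block design, three replicates per treatment, experiment run twice. Infected leaf area (%) scored; % control = 100[(A − B)/A], A = infection on Tween 20-sprayed leaves, B = infection on treated leaves; reported ± standard deviation.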
# Podosphaera macularis [2] = experiment: Antifungal activity against Sphaerotheca humuli assessed as diseased fruits in strawberry powdery mildew at 4000 fold dilution (reference value: 62.2%); assay type: functional
# In short: (§2)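 Commercial greenhouse trial on strawberry cv. Janghee. Plots were 4 m long, with data taken from the middle 3 m. Sprays applied by hand-held sprayer until runoff, three times at 1-week intervals. Before each spray, ripe fruits were harvested and total and diseased fruits counted. Percentage of diseased fruits given as the mean of three replicates; disease-control percentage calculated relative to untreated control.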
# Podosphaera macularis [3] = experiment: Antifungal activity against Sphaerotheca humuli assessed as control of strawberry powdery mildew at 4000 fold dilution; assay type: functional; in short: as §2
# Blumeria hordei [4] = experiment: Antifungal activity against Blumeria graminis f. sp. hordei assessed as control of barley powdery mildew at 63 ug/mL treated 1 day before inoculation; assay type: functional; in short: as §1
# Blumeria hordei [5] = experiment: Antifungal activity against Blumeria graminis f. sp. hordei assessed as control of barley powdery mildew at 16 ug/mL treated 1 day before inoculation; assay type: functional
# In short: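 Barley plants in pots treated with sample in Tween 20 solution and inoculated 1 day later (protective assay). Randomized complete block design, three replicates per treatment, experiment run twice. Infected leaf area (%) scored. % control = 100[(A−B)/A], where A is the infection area on leaves sprayed with Tween 20 solution alone; reported ± standard deviation.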
# [6] = Blumeria hordei, read-out: IC50
Structure (SMILES),IC50 (Blumeria hordei [1]; [6]),Activity (Blumeria hordei [4]),other results
Cc1cc(O)c2c(c1)C(=O)c1cccc(O)c1C2=O [CHRYSOPHANOL],4.7 µg/mL,–,–
CC(=O)c1c(C)cc2cccc(O)c2c1O [NEPODIN],20 µg/mL,–,–
NC(=O)OC[C@H](O)[C@@H](O)[C@H](N)C(=O)N[C@H](C(=O)O)[C@H]1O[C@@H](n2cc(CO)c(=O)[nH]c2=O)[C@H](O)[C@@H]1O [POLYOXIN B],71.4 µg/mL,–,–
CCCOC/C(=N\c1ccc(Cl)cc1C(F)(F)F)n1ccnc1 [TRIFLUMIZOLE],–,–,Activity (Podosphaera macularis [2]): 7.2%; Activity (Podosphaera macularis [3]): 89%
CO[C@H]1C[C@H](O[C@H]2[C@@H](OC)C[C@H](O[C@H]3CC[C@@]4(C)C(=CC[C@]5(O)[C@@H]4C[C@@H](OC(=O)/C=C(\C)C(C)C)[C@@]4(C)[C@]5(O)CC[C@]4(O)C(C)=O)C3)O[C@@H]2C)O[C@@H](C)[C@H]1O[C@H]1C[C@H](OC)[C@H](O[C@H]2C[C@@H](OC)[C@@H](O[C@@H]3O[C@H](CO)[C@@H](O[C@@H]4O[C@H](CO)[C@@H](O)[C@H](O)[C@H]4O)[C@H](O)[C@H]3O)[C@H](C)O2)[C@@H](C)O1 [WILFOSIDE C1GG],28.3 µg/mL,>77%,–
CO[C@H]1C[C@H](O[C@H]2[C@@H](OC)C[C@H](O[C@H]3CC[C@@]4(C)C(=CC[C@]5(O)[C@@H]4C[C@@H](OC(=O)/C=C(\C)C(C)C)[C@@]4(C)[C@]5(O)CC[C@]4(O)C(C)=O)C3)O[C@@H]2C)O[C@@H](C)[C@H]1O[C@H]1C[C@H](OC)[C@H](O[C@H]2C[C@@H](OC)[C@@H](O[C@@H]3O[C@H](CO)[C@@H](O)[C@H](O)[C@H]3O)[C@H](C)O2)[C@@H](C)O1 [WILFOSIDE C1G],12.9 µg/mL,>77%,Activity (Blumeria hordei [5]): 78%
CO[C@H]1C[C@H](O[C@H]2[C@@H](OC)C[C@H](O[C@H]3CC[C@@]4(C)C(=CC[C@]5(O)[C@@H]4C[C@@H](OC(=O)/C=C(\C)C(C)C)[C@@]4(C)[C@]5(O)CC[C@]4(O)C(C)=O)C3)O[C@@H]2C)O[C@@H](C)[C@H]1O[C@H]1C[C@H](OC)[C@H](O[C@H]2C[C@@H](OC)[C@@H](O)[C@H](C)O2)[C@@H](C)O1 [WILFOSIDE C1N],3.24 µg/mL,>77%,Activity (Blumeria hordei [5]): 95%
CO[C@H]1C[C@H](O[C@H]2[C@@H](OC)C[C@H](O[C@H]3CC[C@@]4(C)C(=CC[C@]5(O)[C@@H]4C[C@@H](OC(=O)/C=C/c4ccccc4)[C@@]4(C)[C@]5(O)CC[C@]4(O)C(C)=O)C3)O[C@@H]2C)O[C@@H](C)[C@H]1O[C@H]1C[C@H](OC)[C@H](O[C@H]2C[C@@H](OC)[C@@H](O[C@@H]3O[C@H](CO)[C@@H](O[C@@H]4O[C@H](CO)[C@@H](O)[C@H](O)[C@H]4O)[C@H](O)[C@H]3O)[C@H](C)O2)[C@@H](C)O1 [WILFOSIDE K1GG],–,–,IC50 (Blumeria hordei [1]): Not Active
CO[C@H]1C[C@H](O[C@H]2[C@@H](OC)C[C@H](O[C@H]3CC[C@@]4(C)C(=CC[C@]5(O)[C@@H]4C[C@@H](OC(=O)/C=C/c4ccccc4)[C@@]4(C)[C@]5(O)CC[C@]4(O)C(C)=O)C3)O[C@@H]2C)O[C@@H](C)[C@H]1O[C@H]1C[C@H](OC)[C@H](O[C@H]2C[C@@H](OC)[C@@H](O)[C@H](C)O2)[C@@H](C)O1 [WILFOSIDE K1N],–,–,IC50 (Blumeria hordei [1]): Not Active
